The values below come from ChEMBL document CHEMBL4261634, “Design and optimization of 2,3-dihydrobenzo[b][1,4]dioxine propanoic acids as novel GPR40 agonists with improved pharmacokinetic and safety profiles” (Bioorg Med Chem, 2018).

Activity calls are given as the source filed them. The calls are words filed in the database; no cut-off is given here.

For series [1], the target named is T1, Free fatty acid receptor 1 (Homo sapiens, UniProt O14842). The series is described as follows: Agonist activity at human GPR40 expressed in human HEK293 cells assessed as increase in intracellular calcium flux after 10 mins by fluorescence assay. It is filed as functional, cell-based. Summed up:
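Human GPR40 activity read by calcium mobilization to give EC50. Mean ± SD, n = 3.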
Background: Calcium assays in cells follow changes in intracellular calcium, usually with a dye or a luminescent sensor.

The target of series [2] is T1, Free fatty acid receptor 1. The series can be described thus: Agonist activity at human GPR40 expressed in human HEK293 cells assessed as increase in intracellular calcium flux after 10 mins by fluorescence assay relative to linoleic acid. In kind it is functional, cell-based. Summed up: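 Human GPR40 activity read by calcium mobilization to give EC50. Emax expressed relative to linoleic acid as 100%. Mean ± SD, n = 3.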

Series [3] relates to Rattus norvegicus. The series can be described thus: Antidiabetic activity in Sprague-Dawley rat assessed as reduction in blood glucose excursion at 10 to 20 mg/kg, po administered 60 mins prior to glucose challenge by OGTT. In kind it is functional, organism-based. Summed up:
(§1)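 OGTT in SD rats: compound given orally 60 min before a 3.0 g/kg glucose challenge. Blood glucose followed over time, and AUC0-60min or AUC0-120min calculated versus vehicle group. Mean ± SD, n = 8.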

A short description of series [4]: Elimination half life in Sprague-Dawley rat at 10 mg/kg, po by LC-ESI-MS analysis. It is filed as ADME, organism-based. To be noted: in vivo, read-out: beta t1/2 (converted). Summed up:
(§2)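 SD rats dosed orally (3 or 10 mg/kg) or by intravenous injection (1 mg/kg). Plasma PK parameters derived per route: Cmax, AUC0-t, Tmax, t1/2 and F after oral dosing; CL, AUC0-t, MRT, t1/2 and Vdss after iv dosing. Mean ± SD from three independent experiments (n = 3).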

The nature of series [5]: Cmax in Sprague-Dawley rat at 10 mg/kg, po by LC-ESI-MS analysis. In kind it is ADME, organism-based. Further details: dose 10 mg/kg, route oral. The note with it: in vivo. Summed up: as §2
The nature of series [6]: AUC (0 to t) in Sprague-Dawley rat at 10 mg/kg, po by LC-ESI-MS analysis. It is filed as ADME, organism-based. The note with it: in vivo. Summed up:
as §2

For series [7], the system named is Rattus norvegicus. The series can be described thus: Antidiabetic activity in Sprague-Dawley rat assessed as reduction in blood glucose AUC (0 to 120 mins) at 10 to 20 mg/kg, po administered 60 mins prior to glucose challenge by OGTT. In kind it is functional, organism-based. Summed up: as §1
A short description of series [8]: Tmax in Sprague-Dawley rat at 10 mg/kg, po by LC-ESI-MS analysis. It is filed as ADME, organism-based. To be noted: in vivo. Summed up:
as §2

Series [9] has as its system Rattus norvegicus. The series can be described thus: Antidiabetic activity in Sprague-Dawley rat assessed as reduction in blood glucose AUC (0 to 60 mins) at 10 to 20 mg/kg, po administered 60 mins prior to glucose challenge by OGTT. In kind it is functional, organism-based. Summed up:
as §1

T1 sequence (O14842 whole entry): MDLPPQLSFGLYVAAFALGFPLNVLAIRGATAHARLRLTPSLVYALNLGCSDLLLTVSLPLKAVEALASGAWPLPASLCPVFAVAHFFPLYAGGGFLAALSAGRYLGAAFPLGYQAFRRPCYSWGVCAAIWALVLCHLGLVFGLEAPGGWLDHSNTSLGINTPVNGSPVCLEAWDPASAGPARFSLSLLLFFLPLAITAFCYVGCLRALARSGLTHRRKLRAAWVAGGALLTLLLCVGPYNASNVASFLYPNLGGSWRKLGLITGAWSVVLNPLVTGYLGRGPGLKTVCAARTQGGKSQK

The term EC50 denotes the concentration giving half of the maximal effect. For orientation: Emax means the maximal effect, on the per cent scale that the assay sets. For the compound `CCOC(CC(=O)O)c1ccc(OCC2COc3ccc(Cl)cc3O2)cc1` (stereo not drawn), in series [1], the concentration giving a half-maximal response (EC50) turned out to be 0.64 µM. Further, the maximal effect (Emax) in [2] is 46%.
Take `CC#C[C@@H](CC(=O)O)c1ccc(OC[C@H]2COc3c(Cl)cccc3O2)cc1`: the concentration giving a half-maximal response (EC50) in [1] came out at 0.17 µM. The Emax in series [2] is 81%.
In the case of `CCCCC/C=C\C/C=C\CCCCCCCC(=O)O` [LINOLEIC ACID], in series [1], the concentration giving a half-maximal response (EC50) came to 4.8 µM.
For the compound `CC#C[C@@H](CC(=O)O)c1ccc(OC[C@H]2COc3ccc(C(=O)N4CCOCC4)cc3O2)cc1`, the concentration for a half-maximal effect (EC50) in [1] is over 50 µM. Also, in series [2], the Emax worked out at 33%.
For `O=C(O)CC(c1ccc(OCC2COc3ccc(Cl)cc3O2)cc1)c1cnco1` (stereo not drawn), in that order: 1.03 µM and 63%.
As to `COc1ccc2c(c1)OC(COc1ccc(CCC(=O)O)c(F)c1)CO2` (stereo not drawn), the concentration giving a half-maximal response (EC50) in series [1] was found to be 1.47 µM. Also, in [2], the maximal effect (Emax) came out at 80%.
Turning to `CC#CC(CC(=O)O)c1ccc(OCC2COc3ccc(Cl)cc3O2)cc1` (stereo not drawn), the 50% effective concentration (EC50) in series [1] turned out to be 0.1 µM. Also, in series [2], the maximal effect (Emax) was determined as 104%.
As for `O=C(O)CCc1ccc(OCC2COc3ccc(Br)cc3O2)cc1F` (stereo not drawn), the concentration for a half-maximal effect (EC50) in [1] turned out to be 2.24 µM. The Emax in series [2] stood at 81%.
For the compound `COCCOc1ccc2c(c1)OC(COc1ccc(CCC(=O)O)c(F)c1)CC2` (stereo not drawn), in series [1], the EC50 was 2.37 µM. Besides, in series [2], the maximum response (Emax) amounted to 36%.
Consider `COc1ccc2c(c1)OC(COc1ccc(CCC(=O)O)c(F)c1)CC2` (stereo not drawn), for which the EC50 in [1] is 2.11 µM. In addition, in series [2], the maximal effect (Emax) stood at 58%.
`CC#C[C@@H](CC(=O)O)c1ccc(OC[C@H]2COc3ccc(F)cc3O2)cc1`: the EC50 in [1] worked out at 0.21 µM. Moreover, the maximal effect (Emax) in [2] amounted to 86%.
For `Cn1ccnc1C(CC(=O)O)c1ccc(OCC2COc3ccc(Cl)cc3O2)cc1` (stereo not drawn), in series [1], the 50% effective concentration (EC50) turned out to be 5.88 µM. In addition, the maximum response (Emax) in [2] came to 68%.
Consider `CC#C[C@@H](CC(=O)O)c1ccc(OC[C@H]2COc3cccc(Cl)c3O2)cc1`, for which the concentration for a half-maximal effect (EC50) in series [1] was 0.52 µM. Further, in series [2], the maximum response (Emax) was 95%.
Take `O=C(O)CCc1ccc(OCC2COc3ccc(Cl)cc3O2)cc1F` (stereo not drawn): the EC50 in series [1] was found to be 0.83 µM. Also, the maximal response (Emax) in series [2] is 50%.
Regarding `CC#C[C@@H](CC(=O)O)c1ccc(OC[C@H]2COc3cc(Cl)ccc3O2)cc1`, in series [1], the EC50 is 0.11 µM. Moreover, the maximal response (Emax) in series [2] was 80%.
As for `CC#C[C@@H](CC(=O)O)c1ccc(OC[C@H]2COc3ccc(C#N)cc3O2)cc1`, in series [1], the EC50 came out at 2.1 µM. Further, the Emax in [2] was found to be 60%.
The matching figures for `CC#C[C@@H](CC(=O)O)c1ccc(OC[C@H]2COc3ccc(CO)cc3O2)cc1`: over 30 µM and 42%.
For the compound `O=C(O)CCc1ccc(OCC2COc3cc(Br)ccc3O2)cc1F` (stereo not drawn), the concentration for a half-maximal effect (EC50) in [1] was determined as 0.98 µM. Besides, the Emax in series [2] came to 67%.
For `CC#C[C@@H](CC(=O)O)c1ccc(OC[C@H]2COc3cc(F)c(Cl)cc3O2)cc1`, the 50% effective concentration (EC50) in series [1] was found to be 0.21 µM. Moreover, in series [2], the maximum response (Emax) came out at 46%.
With `CC#C[C@@H](CC(=O)O)c1ccc(OC[C@H]2COc3ccc(C(=O)N(C)C)cc3O2)cc1`, the EC50 in series [1] is over 30 µM. Besides, the Emax in series [2] came to 32%.
For `CC#C[C@@H](CC(=O)O)c1ccc(OC[C@H]2COc3ccc(OC(F)(F)F)cc3O2)cc1`, in [1], the EC50 came out at 0.7 µM. Further, in [2], the Emax came out at 73%.
As to `O=C(O)CC(c1ccc(F)cc1)c1ccc(OCC2COc3ccc(Cl)cc3O2)cc1` (stereo not drawn), the EC50 in [1] turned out to be 4.31 µM. In series [2], the Emax stood at 83%.
The matching figures for `CC#C[C@H](CC(=O)O)c1ccc(OC[C@@H]2COc3ccc(Cl)cc3O2)cc1`: 5.04 µM and 41%.
Take `CC#C[C@@H](CC(=O)O)c1ccc(OC[C@H]2COc3ccc(C(C)=O)cc3O2)cc1`: the EC50 in series [1] is over 30 µM. Also, the Emax in series [2] was 51%.
Turning to `CC#C[C@@H](CC(=O)O)c1ccc(OC[C@H]2COc3ccc(OC)cc3O2)cc1`, the half-maximal effective concentration (EC50) in series [1] amounted to 0.13 µM. In addition, the Emax in series [2] amounted to 91%.
With `O=C(O)CCc1ccc(NCC2COc3ccc(Cl)cc3O2)cc1F` (stereo not drawn), the EC50 in series [1] was 13.6 µM. Also, the Emax in [2] stood at 69%.
In the case of `O=C(O)CC1(c2ccc(OCC3COc4ccc(Cl)cc4O3)cc2)COC1` (stereo not drawn), in series [1], the EC50 came to 8.06 µM. In series [2], the maximum response (Emax) is 66%.
As for `Cn1nncc1C(CC(=O)O)c1ccc(OCC2COc3ccc(Cl)cc3O2)cc1` (stereo not drawn), the EC50 in series [1] was 3.87 µM. In series [2], the Emax came to 70%.
For `CS(=O)(=O)CCCOc1ccc2c(c1)OC(COc1ccc(CCC(=O)O)c(F)c1)CC2` (stereo not drawn), the half-maximal effective concentration (EC50) in series [1] came to 36.3 µM. Further, in [2], the Emax is 38%.
For `CC#C[C@@H](CC(=O)O)c1ccc(OC[C@H]2COc3cc(Cl)c(Cl)cc3O2)cc1`, in that order: 0.15 µM and 33%.
By Cmax is commonly meant the maximum level reached in the sampled fluid or tissue. In general, AUC(0-t) refers to the area under the concentration-time curve up to a stated or last time point. Read a high AUC(0-t) as high exposure. As a reminder, the Tmax is the time at which the peak concentration occurs. With `CC#C[C@@H](CC(=O)O)c1ccc(OC[C@H]2COc3ccccc3O2)cc1`, the outcome in the series on Rattus norvegicus [3], in the series with Rattus norvegicus [7] and with Rattus norvegicus [9] was Active. The half-life in series [4] was 3.14 h. In series [5], the peak concentration (Cmax) was determined as 36700 ng/mL. In series [1], the EC50 was found to be 0.09 µM. In series [2], the maximum response (Emax) is 70%. The same compound had an area under the curve AUC(0-t) in [6] of 275 µg·h/mL. In series [8], the time to peak (Tmax) worked out at 1.17 h.
Turning to `CC#C[C@H](CC(=O)O)c1ccc(OC[C@H]2COc3ccc(Cl)cc3O2)cc1`, in [1], the concentration giving a half-maximal response (EC50) amounted to 3.4 µM. Further, the Emax in [2] amounted to 47%.
`CC#C[C@@H](CC(=O)O)c1ccc(OC[C@@H]2COc3ccc(Cl)cc3O2)cc1`: the EC50 in series [1] amounted to 0.26 µM. In addition, in [2], the Emax was 65%.
The matching figures for `CC#C[C@@H](CC(=O)O)c1ccc(OC[C@H]2COc3ccc(OC(C)C)cc3O2)cc1`: 0.28 µM and 90%.
In the case of `CC#C[C@@H](CC(=O)O)c1ccc(OC[C@H]2COc3ccc(Br)cc3O2)cc1`, in series [1], the EC50 stood at 0.21 µM. The maximum response (Emax) in series [2] was determined as 69%.
In the case of `CC#C[C@@H](CC(=O)O)c1ccc(OC[C@H]2COc3cc(Br)c(Cl)cc3O2)cc1`, the concentration for a half-maximal effect (EC50) in [1] worked out at 0.2 µM. In addition, the Emax in series [2] was 82%.
Turning to `CC#C[C@@H](CC(=O)O)c1ccc(OC[C@H]2COc3ccc(C)cc3O2)cc1`, the result with Rattus norvegicus [3], with Rattus norvegicus [7] and in the series on Rattus norvegicus [9] was Active. Besides, the half-life in [4] is 1.79 h. The same compound displayed a maximum concentration (Cmax) in series [5] of 23700 ng/mL. Besides, the EC50 in series [1] was 0.12 µM. Moreover, the Emax in [2] worked out at 78%. Further, the exposure AUC(0-t) in series [6] is 65.2 µg·h/mL. The time of peak concentration (Tmax) in series [8] was 0.417 h.
Turning to `O=C(O)CC(c1ccncc1)c1ccc(OCC2COc3ccc(Cl)cc3O2)cc1` (stereo not drawn), the concentration for a half-maximal effect (EC50) in [1] was 1.17 µM. In addition, in [2], the maximum response (Emax) was 62%.
The matching figures for `CC#C[C@@H](CC(=O)O)c1ccc(OC[C@H]2COc3ccc(S(C)(=O)=O)cc3O2)cc1`: 27.2 µM and 55%.
Turning to `Cn1cncc1C(CC(=O)O)c1ccc(OCC2COc3ccc(Cl)cc3O2)cc1` (stereo not drawn), the EC50 in series [1] turned out to be 3.06 µM. For the same compound, the Emax in [2] turned out to be 62%.
